ChEMBL document CHEMBL4828745, “Discovery and Structure-Activity Relationships of Quinazolinone-2-carboxamide Derivatives as Novel Orally Efficacious Antimalarials” (J Med Chem, 2021)
Converted amounts (≈) assume the structure as drawn.

Experiments:
[1] = Cytotoxicity against human HEK293 cells assessed as cell viability incubated for 72 hrs by Alamar blue assay; assay type: cell-based
How it was run: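 HEK293 cells handled with the same incubation, compound addition and timing as the 72 h parasite assay. Alamar Blue, diluted in growth medium, was incubated 4 h at 37 °C/5% CO2, then 20 h at room temperature before plate read.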

Plasmodium falciparum = test: Antiplasmodial activity against Plasmodium falciparum 3D7 infected in human erythrocyte assessed as intraerythrocytic growth inhibition incubated for 72 hrs by DAPI-staining based imaging analysis; assay type: functional, organism-based; details: 3D7, 72 h
How it was run: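 P. falciparum 3D7 cultured in RPMI1640 with hypoxanthine, HEPES, 2.5 mg/mL AlbuMAX II and 5% human serum. Sorbitol-synchronized rings exposed 72 h at 37 °C under 5% CO2/5% O2, then DAPI-stained with saponin/Triton X-100 for 8 h in the dark. High-content imaging with spot detection. Duplicate points. Reference antimalarials run in each assay.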

[2] = Intrinsic clearance in rat liver microsomes at […] by LC-MS/MS analysis; assay type: ADME, Microsome
How it was run: (§1)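 Liver microsomes (human, mouse or rat) at 0.4 mg/mL protein, 37 °C, with an NADPH-regenerating system. Compound at 0.25 or 0.5 μM. Acetonitrile/diazepam quench, LC-MS quantitation. CLint from the first-order degradation rate constant.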

[3] = Kinetic solubility of the compound in pH 6.5 phosphate buffer by nephelometry; assay type: physicochemical; details: read-out: Kinetic_solubility
How it was run: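 DMSO stock spiked into pH 6.5 phosphate buffer (1% DMSO final). After 30 min, solubility range estimated by nephelometry.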

[4] = Intrinsic clearance in mouse liver microsomes at […] by LC-MS/MS analysis; assay type: ADME, Microsome; how it was run: as §1
[5] = Apparent permeability of the compound from apical to basolateral side in human Caco-2 cells at 20 uM measured after 120 mins by LC-MS analysis; assay type: ADME, cell-based
How it was run: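 Caco-2 monolayers, apical-to-basolateral direction, in pH 7.4 HBSS with 20 mM HEPES on both sides. Donor at nominal 20 μM, 0.1% DMSO final. Flux followed over 120 min. Quantified by LC-MS with mass balance to derive Papp.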

[6] = Intrinsic clearance in human liver microsomes at […] by LC-MS/MS analysis; assay type: ADME, Microsome; how it was run: as §1

For `COc1cccc(CNC(=O)c2nc3ccc(F)c(OCCc4ccc(C(=O)O)cc4)c3c(=O)[nH]2)c1`, the CC50 at 72 h [1] was > 20 µM and the IC50 (Plasmodium falciparum) was 2380 nM.

For `CCc1ccnc(CNC(=O)c2nc3cccc(COCc4ccc(C(=O)O)cc4)c3c(=O)[nH]2)c1`, the CC50 at 72 h [1] was > 20 µM and the IC50 (Plasmodium falciparum) was 890 nM.

For `CCc1cccc(CNC(=O)c2nc3ccc(F)c(OCCc4ccc(C(N)=O)cc4)c3c(=O)[nH]2)c1`, the CC50 at 72 h [1] was > 20 µM and the IC50 (Plasmodium falciparum) was > 20000 nM.

In the case of `CCc1cccc(CNC(=O)c2nc3cc(COCc4ccc(C(=O)O)cc4)ccc3c(=O)[nH]2)c1`, the CC50 at 72 h [1] is reported as > 20 µM and the IC50 (Plasmodium falciparum) is reported as > 20000 nM.

For `CCc1cccc(CNC(=O)c2nc3ccc(F)c(OCCc4ccc(C(=O)O)cc4)c3c(=O)[nH]2)c1`, the CLH [2] was 485 uL/ml.millig, the CC50 at 72 h [1] was > 20 µM and the solubility kinetic [3] was 12.5 µg/mL (≈ 25.5 µM). For the same molecule, the IC50 (Plasmodium falciparum) was 420 nM, the CLH [4] was 69 uL/ml.millig and the Papp A→B at 2 h, 20 µM [5] was 44 ×10⁻⁶ cm/s.

For `COc1cccc(CNC(=O)c2nc3ccc(F)c(OCCc4ccc(N)cc4)c3c(=O)[nH]2)c1`, the CC50 at 72 h [1] was > 20 µM and the IC50 (Plasmodium falciparum) was > 20000 nM.

For `CCc1cccc(CNC(=O)c2nc3ccc(F)c(COc4ccc(C(=O)O)cc4)c3c(=O)[nH]2)c1`, the CC50 at 72 h [1] was > 20 µM and the IC50 (Plasmodium falciparum) was 6970 nM.

With `O=C(O)c1ccc(CCOc2c(F)ccc3nc(C(=O)NCc4cccc(OCC5CC5)c4)[nH]c(=O)c23)cc1` the CC50 at 72 h [1] was > 20 µM and the IC50 (Plasmodium falciparum) was 1670 nM.

In the case of `CCc1cccc(CNC(=O)c2nc3cccc(COc4ccc(C(=O)O)cc4)c3c(=O)[nH]2)c1`, the CC50 at 72 h [1] is reported as > 20 µM and the IC50 (Plasmodium falciparum) is reported as > 20000 nM.

For `Cc1cc(CNC(=O)c2nc3ccc(F)c(OCCc4ccc(C(=O)O)cc4)c3c(=O)[nH]2)ccc1F`, the CC50 at 72 h [1] was > 20 µM and the IC50 (Plasmodium falciparum) was 590 nM.

With `CCc1ccc(CNC(=O)c2nc3ccc(F)c(OCCc4ccc(C(=O)O)cc4)c3c(=O)[nH]2)cc1` the CC50 at 72 h [1] was > 20 µM and the IC50 (Plasmodium falciparum) was 1160 nM.

With `CCc1cccc(CNC(=O)c2nc3cccc(CN(C)Cc4ccc(C(=O)O)cc4)c3c(=O)[nH]2)c1` the CC50 at 72 h [1] was > 20 µM and the IC50 (Plasmodium falciparum) was 1150 nM.

In the case of `CCc1cccc(CNC(=O)c2nc3cccc(COc4ccc(CC(=O)O)cc4)c3c(=O)[nH]2)c1`, the CC50 at 72 h [1] is reported as > 20 µM and the IC50 (Plasmodium falciparum) is reported as > 20000 nM.

In the case of `CCc1cccc(CNC(=O)c2nc3c(COCc4ccc(C(=O)O)cc4)cccc3c(=O)[nH]2)c1`, the CC50 at 72 h [1] is reported as > 20 µM and the IC50 (Plasmodium falciparum) is reported as > 20000 nM.

In the case of `CCc1cccc(CNC(=O)c2nc3cccc(COCc4cccc(C(=O)O)c4)c3c(=O)[nH]2)c1`, the CC50 at 72 h [1] is reported as > 20 µM and the IC50 (Plasmodium falciparum) is reported as 1580 nM.

In the case of `CCc1cccc(CNC(=O)c2nc3c(OC)ccc(COCc4ccc(C(=O)O)cc4)c3c(=O)[nH]2)c1`, the CC50 at 72 h [1] is reported as > 20 µM and the IC50 (Plasmodium falciparum) is reported as 1890 nM.

For `CCc1cccc(CNC(=O)c2nc3cccc(COCc4ccc(C(N)=O)cc4)c3c(=O)[nH]2)c1`, the CLH [2] was 636 uL/ml.millig, the CC50 at 72 h [1] was > 20 µM and the CLH [6] was 83 uL/ml.millig. For the same molecule, the solubility kinetic [3] was < 3.1 µg/mL and the IC50 (Plasmodium falciparum) was 310 nM.

With `COc1cccc(CNC(=O)c2nc3ccc(F)c(OCCc4ccccc4)c3c(=O)[nH]2)c1` the CC50 at 72 h [1] was > 20 µM and the IC50 (Plasmodium falciparum) was > 20000 nM.

For `O=C(O)c1ccc(CCOc2c(F)ccc3nc(C(=O)NCc4cccc(C5CC5)c4)[nH]c(=O)c23)cc1`, the CC50 at 72 h [1] was > 20 µM and the IC50 (Plasmodium falciparum) was 4760 nM.

In the case of `CC(C)c1cccc(CNC(=O)c2nc3ccc(F)c(OCCc4ccc(C(=O)O)cc4)c3c(=O)[nH]2)c1`, the CC50 at 72 h [1] is reported as > 20 µM and the IC50 (Plasmodium falciparum) is reported as 1160 nM.

In the case of `O=C(O)c1ccc(CCOc2c(F)ccc3nc(C(=O)NCC4CCCCC4)[nH]c(=O)c23)cc1`, the CLH [2] is reported as 740 uL/ml.millig, the CC50 at 72 h [1] is reported as > 20 µM and the CLH [6] is reported as 7 uL/ml.millig. The solubility kinetic [3] was < 1.6 µg/mL, the IC50 (Plasmodium falciparum) was > 20000 nM and the CLH [4] was 62 uL/ml.millig. For the same molecule, the Papp A→B at 2 h, 20 µM [5] was 32 ×10⁻⁶ cm/s.

In the case of `CCc1cccc(CNC(=O)c2nc3cccc(CSCc4ccc(C(=O)O)cc4)c3c(=O)[nH]2)c1`, the CC50 at 72 h [1] is reported as > 20 µM and the IC50 (Plasmodium falciparum) is reported as 5540 nM.

In the case of `CCc1cccc(CNC(=O)c2nc3ccc(COCc4ccc(C(=O)O)cc4)cc3c(=O)[nH]2)c1`, the CC50 at 72 h [1] is reported as > 20 µM and the IC50 (Plasmodium falciparum) is reported as 1620 nM.
